Converted amounts (≈) assume the structure as drawn.
Legend:
[1] = Intrinsic clearance in rat liver microsomes assessed per mg of protein; format: ADME, Microsome
Method in brief: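 Intrinsic clearance measured in rat liver microsomes, expressed as µL/min/mg protein.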

[2] = biological target: T1, Sodium- and chloride-dependent glycine transporter 1 (Homo sapiens, UniProt P48067); test: Inhibition of human GlyT1 expressed in CHO cells assessed as inhibition of [3H]glycine uptake by liquid scintillation counting; format: cell-based
T1 sequence (P48067 whole entry): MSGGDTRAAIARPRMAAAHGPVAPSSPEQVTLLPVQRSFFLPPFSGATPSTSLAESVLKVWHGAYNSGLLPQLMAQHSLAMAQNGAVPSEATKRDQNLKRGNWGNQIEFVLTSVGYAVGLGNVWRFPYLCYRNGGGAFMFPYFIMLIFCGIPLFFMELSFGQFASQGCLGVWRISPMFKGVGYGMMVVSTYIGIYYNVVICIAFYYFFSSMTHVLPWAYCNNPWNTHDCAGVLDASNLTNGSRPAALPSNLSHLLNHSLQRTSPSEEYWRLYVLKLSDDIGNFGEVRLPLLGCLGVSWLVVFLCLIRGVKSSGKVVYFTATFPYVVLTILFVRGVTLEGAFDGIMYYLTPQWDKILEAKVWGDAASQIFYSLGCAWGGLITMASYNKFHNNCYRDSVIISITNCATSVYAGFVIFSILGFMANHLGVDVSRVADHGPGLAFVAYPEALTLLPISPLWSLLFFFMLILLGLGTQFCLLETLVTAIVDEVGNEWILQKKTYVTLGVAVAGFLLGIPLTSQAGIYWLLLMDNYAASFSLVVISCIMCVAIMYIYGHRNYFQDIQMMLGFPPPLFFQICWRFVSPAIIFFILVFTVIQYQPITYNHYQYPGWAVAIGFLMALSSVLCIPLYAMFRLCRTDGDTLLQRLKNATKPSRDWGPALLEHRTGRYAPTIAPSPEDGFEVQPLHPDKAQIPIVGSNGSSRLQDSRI
Method in brief: (§1)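 [3H]-glycine uptake inhibition in cells transfected with human GlyT1 or human GlyT2 cDNA. EC50 values averaged from at least two independent experiments.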

[3] = biological target: T2, Sodium- and chloride-dependent glycine transporter 2 (Homo sapiens, UniProt Q9Y345); test: Inhibition of human GlyT2 expressed in CHO cells assessed as inhibition of [3H]glycine uptake by liquid scintillation counting; format: cell-based; method in brief: as §1
T2 sequence (Q9Y345 whole entry): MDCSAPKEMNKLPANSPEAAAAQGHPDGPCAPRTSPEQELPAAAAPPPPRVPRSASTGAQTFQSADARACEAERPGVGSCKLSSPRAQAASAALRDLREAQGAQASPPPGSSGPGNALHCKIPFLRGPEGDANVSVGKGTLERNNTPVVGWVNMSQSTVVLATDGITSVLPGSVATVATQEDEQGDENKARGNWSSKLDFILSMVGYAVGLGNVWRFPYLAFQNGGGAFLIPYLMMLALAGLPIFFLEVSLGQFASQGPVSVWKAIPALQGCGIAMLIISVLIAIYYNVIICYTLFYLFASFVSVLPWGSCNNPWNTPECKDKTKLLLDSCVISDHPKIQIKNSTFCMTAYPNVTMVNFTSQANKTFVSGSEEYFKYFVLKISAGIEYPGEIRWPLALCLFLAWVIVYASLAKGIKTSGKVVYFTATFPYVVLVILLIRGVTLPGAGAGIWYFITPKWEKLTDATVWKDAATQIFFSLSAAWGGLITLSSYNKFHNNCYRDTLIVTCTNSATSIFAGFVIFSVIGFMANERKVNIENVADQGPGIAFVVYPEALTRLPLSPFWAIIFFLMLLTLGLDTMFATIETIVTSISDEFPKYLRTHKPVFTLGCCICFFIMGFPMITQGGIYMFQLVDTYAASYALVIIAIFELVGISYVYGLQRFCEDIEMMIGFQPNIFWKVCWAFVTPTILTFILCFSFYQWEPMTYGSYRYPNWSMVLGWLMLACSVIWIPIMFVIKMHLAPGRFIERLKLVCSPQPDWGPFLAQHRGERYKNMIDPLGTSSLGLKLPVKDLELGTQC

[4] = Drug level in rat plasma at 10 mg/kg after 3 hrs; format: ADME, organism-based; design: dose 10 mg/kg
Method in brief: (§2)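 Rats dosed 10 mg/kg po, n = 6. Striatal extracellular fluid sampled for glycine over 3 h, expressed as maximal fold increase and fold increase at 3 h. Animals sacrificed at 3 h; plasma and brain drug levels measured at 3 h post dose.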

[5] = biological target: hERG (KCNH2) (Homo sapiens, UniProt Q12809); test: Inhibition of human ERG at 10 uM by patch clamp assay
hERG (KCNH2), sequence (Q12809 whole entry): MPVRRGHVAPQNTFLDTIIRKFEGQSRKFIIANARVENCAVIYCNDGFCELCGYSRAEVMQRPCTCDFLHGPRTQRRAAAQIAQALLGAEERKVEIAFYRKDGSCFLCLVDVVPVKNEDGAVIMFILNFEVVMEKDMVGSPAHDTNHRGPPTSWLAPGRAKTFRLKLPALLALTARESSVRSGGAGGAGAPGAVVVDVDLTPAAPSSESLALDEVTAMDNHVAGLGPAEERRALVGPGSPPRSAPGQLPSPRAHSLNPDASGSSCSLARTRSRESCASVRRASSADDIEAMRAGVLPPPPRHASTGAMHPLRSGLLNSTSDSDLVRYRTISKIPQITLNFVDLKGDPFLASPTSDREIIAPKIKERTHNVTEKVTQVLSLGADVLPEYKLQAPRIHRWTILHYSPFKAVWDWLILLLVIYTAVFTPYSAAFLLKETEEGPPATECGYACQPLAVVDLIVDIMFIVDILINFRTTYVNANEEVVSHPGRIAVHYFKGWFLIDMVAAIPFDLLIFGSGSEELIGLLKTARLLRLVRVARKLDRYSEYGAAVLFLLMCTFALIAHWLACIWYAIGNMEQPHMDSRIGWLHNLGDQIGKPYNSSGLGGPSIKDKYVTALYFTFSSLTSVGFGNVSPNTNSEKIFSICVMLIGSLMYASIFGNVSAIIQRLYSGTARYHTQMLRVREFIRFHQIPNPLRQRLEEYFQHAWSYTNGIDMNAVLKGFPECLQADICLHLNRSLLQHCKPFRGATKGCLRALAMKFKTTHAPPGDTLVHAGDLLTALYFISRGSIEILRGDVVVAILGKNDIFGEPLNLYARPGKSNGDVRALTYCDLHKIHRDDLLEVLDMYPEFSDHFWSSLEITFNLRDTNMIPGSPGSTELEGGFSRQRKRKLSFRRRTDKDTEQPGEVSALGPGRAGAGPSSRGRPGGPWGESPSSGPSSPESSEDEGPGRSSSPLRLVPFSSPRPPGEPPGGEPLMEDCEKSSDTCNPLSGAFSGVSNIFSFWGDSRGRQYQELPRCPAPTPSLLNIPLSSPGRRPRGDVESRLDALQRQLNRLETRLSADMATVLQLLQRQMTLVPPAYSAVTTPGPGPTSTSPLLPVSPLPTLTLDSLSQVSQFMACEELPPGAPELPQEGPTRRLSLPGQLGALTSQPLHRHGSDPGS
Method in brief: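 hERG block measured by patch clamp at 10 µM; values averaged from at least two independent experiments.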

[6] = Volume of distribution at steady state in rat at 2 mg/kg, iv; format: ADME, organism-based; design: dose 2 mg/kg, route intravenous; details: in vivo, read-out: Vdss
Method in brief: (§3)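 Single-dose rat PK with iv doses of 1.7, 2.0 or 2.2 mg/kg and po doses of 2, 5.7 or 6.8 mg/kg. CL, Vss, oral bioavailability, terminal half-life and brain/plasma ratio determined; values averaged from two independent experiments.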

[7] = Terminal half life in rat at 2 mg/kg, po; format: ADME, organism-based; design: dose 2 mg/kg, route oral; details: in vivo, read-out: beta t1/2 (converted); method in brief: as §3
[8] = system: Rattus norvegicus; test: […] in rat striatum assessed as increase of glycine at 10 mg/kg, po after 3 hrs relative to basal level; format: functional; method in brief: as §2
[9] = Drug level in rat brain at 10 mg/kg after 3 hrs; format: ADME, organism-based; design: dose 10 mg/kg; details: read-out: Drug uptake; method in brief: as §2
[10] = Ratio of drug level in brain to plasma in rat at 2 mg/kg, po; format: ADME, organism-based; design: dose 2 mg/kg, route oral; details: read-out: BPR
[11] = Permeability of the compound by PAMPA; format: ADME; details: read-out: permeability
Method in brief: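 PAMPA: permeation constant Pe (10^-6 cm/s) measured through artificial membranes.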

[12] = Clearance in rat at 2 mg/kg, iv; format: ADME, organism-based; design: dose 2 mg/kg, route intravenous; details: in vivo; method in brief: as §3
[13] = Aqueous solubility of the compound by lyophilisate solubility assay; format: physicochemical; details: buffer
Method in brief: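 LYSA: compound in DMSO solution lyophilized, then dissolved in 0.05 M phosphate buffer pH 6.5, stirred 1 h and shaken 2 h; solubility in µg/ml.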

[14] = Oral bioavailability in rat at 2 mg/kg; format: ADME, organism-based; details: in vivo; method in brief: as §3
[15] = system: Mus musculus; test: Antipsychotic activity in po dosed mouse assessed as inhibition of L-687414-induced hyperlocomotion after 60 mins; format: functional; details: 1 h, read-out: ID50 (the source's name)
Method in brief: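 Mice given compound orally, n = 8 per group; hyperlocomotion induced by L-687,414. Horizontal activity counts recorded over a 60-min period and reported as group means. ID50 (mg/kg) derived from dose-dependent inhibition of the L-687,414-induced response.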

[16] = system: Rattus norvegicus; test: […] in rat striatum assessed as increase of glycine level at 10 mg/kg, po relative to basal level; format: functional; method in brief: as §2
[17] = Ratio of drug level in brain to plasma in rat at 6.8 mg/kg, po; format: ADME, organism-based; design: dose 6.8 mg/kg, route oral; details: read-out: BPR
[18] = Clearance in rat at 2.2 mg/kg, iv; format: ADME, organism-based; design: dose 2.2 mg/kg, route intravenous; details: in vivo; method in brief: as §3
[19] = Oral bioavailability in rat at 6.8 mg/kg; format: ADME, organism-based; details: in vivo; method in brief: as §3
[20] = Volume of distribution at steady state in rat at 2.2 mg/kg, iv; format: ADME, organism-based; design: dose 2.2 mg/kg, route intravenous; details: in vivo, read-out: Vdss; method in brief: as §3
[21] = Terminal half life in rat at 6.8 mg/kg, po; format: ADME, organism-based; design: dose 6.8 mg/kg, route oral; details: in vivo, read-out: beta t1/2 (converted); method in brief: as §3
[22] = Clearance in rat at 1.7 mg/kg, iv; format: ADME, organism-based; design: dose 1.7 mg/kg, route intravenous; details: in vivo; method in brief: as §3
[23] = Volume of distribution at steady state in rat at 1.7 mg/kg, iv; format: ADME, organism-based; design: dose 1.7 mg/kg, route intravenous; details: in vivo, read-out: Vdss; method in brief: as §3
[24] = Oral bioavailability in rat at 5.7 mg/kg; format: ADME, organism-based; details: in vivo; method in brief: as §3
[25] = Terminal half life in rat at 5.7 mg/kg, po; format: ADME, organism-based; design: dose 5.7 mg/kg, route oral; details: in vivo, read-out: beta t1/2 (converted); method in brief: as §3
[26] = Ratio of drug level in brain to plasma in rat at 5.7 mg/kg, po; format: ADME, organism-based; design: dose 5.7 mg/kg, route oral; details: read-out: BPR

| Compound | microsomal CLint [1] [µL/min/mg] | EC50 [2] [µM] | EC50 [3] [µM] | concentration at 3 h [4] [ng/mL] | inhibition at 10 µM [5] [%] | fold change (FC) [8] | concentration at 3 h [9] [ng/mL] | Papp [11] [×10⁻⁶ cm/s] | solubility [13] [µg/mL] | ED50 [15] [mg/kg] | fold change (FC) [16] | also measured |
| --- | --- | --- | --- | --- | --- | --- | --- | --- | --- | --- | --- | --- |
| C[C@H](Oc1ccc(S(C)(=O)=O)cc1C(=O)N1Cc2cc(C(F)(F)F)cnc2C1)C(F)(F)F | 1.9 | 0.05 | > 30 | 2500 | 12 | 1.8 | 500 | 5 | 280 (≈ 580 µM) | 0.4 | 1.8 | Vd [6]: 1.4 L/kg; half-life [7]: 6 h; Kp [10]: 0.2; clearance [12]: 1.7 mL/min/kg; bioavailability [14]: 55% |
| C[C@H](Oc1ccc(S(C)(=O)=O)cc1C(=O)N1Cc2ccc(C3CCOCC3)cc2C1)C(F)(F)F | 13.9 | 0.014 | > 30 | 480 | 23 | 2 | 274 | 3.3 | 76 (≈ 153 µM) | 0.5 | 2.1 | Kp [17]: 0.6; clearance [18]: 21 mL/min/kg; bioavailability [19]: 65%; Vd [20]: 3.7 L/kg; half-life [21]: 3.2 h |
| CC(C)Oc1ccc(S(C)(=O)=O)cc1C(=O)N1Cc2ccc(C3CCOCC3)cc2C1 | 18.9 | 0.028 | > 30 | 279 | 10 | 1.5 | 159 | 4.2 | 191 (≈ 431 µM) | 0.5 | 1.9 | clearance [22]: 22 mL/min/kg; Vd [23]: 2 L/kg; bioavailability [24]: 40%; half-life [25]: 1.6 h; Kp [26]: 0.6 |

Source: ChEMBL document CHEMBL1629713, “Discovery of benzoylisoindolines as a novel class of potent, selective and orally active GlyT1 inhibitors” (Bioorg Med Chem Lett, 2010)
